An excerpt weighted towards active compounds, which were near 3% of everything screened.
Hsp70 activator: Hsp70 transcriptional activation, primary screen; AID 1203; HeLa Hsp70 promoter luciferase reporter, luminescence; scaled: vehicle 0, proteasome-inhibitor control 100%; activation, % at 10 µM; hit rate 0.04% among 200,000;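 active means activation above the mean across all tested compounds plus 3 SD, cutoff set per campaign, cut at about 5.5% in these data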;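 further: 100% = MG132 at 30 µM as the positive control and 0% = DMSO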
NPY2 pot ag: potentiators or agonists of human neuropeptide Y receptor Y2; P49146; cells expressing NPY-Y2, potentiator/agonist read-out; activation, % at 3.6 µM; hit rate 0.45% among 220,000; AID 1359; in the data active means activation above about 27%;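 further: cells stimulated with NPY near EC25 plus isoproterenol at EC100; 0% = vehicle plus submaximal agonist and 100% = vehicle plus saturating agonist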
NPY Y2 blocker: blocks the human neuropeptide Y Y2 receptor | P49146 | NPY-Y2 expressing cells, antagonist mode | inhibition, % at 2.7 µM | hit rate 0.99% among 140,000 | AID 793; in the data active means inhibition above about 17%;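 further: 0% = vehicle with agonist challenge and 100% = reference antagonist with challenge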
NPY-Y1 antag: blocks the human neuropeptide Y Y1 receptor; HEK293-CNG Y1 cells, membrane potential fluorescence; NPY at EC95, then isoproterenol; inhibition, % at 3.6 µM; AID 1040; hit rate 1% among 200,000;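 active means inhibition above the campaign mean inhibition of all tested compounds plus 3 SD, cut at about 20% in these data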;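 further: 0% = DMSO wells given NPY plus isoproterenol and 100% = isoproterenol alone without NPY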
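Test system: HEK293 cells co-expressing NPY Y1 receptor and cyclic-nucleotide gated channel; Also added: NPY (25 nM), isoproterenol (1 µM), Ro 20-1724 (25 µM); Compound dosing: one concentration, 3.6 µM, in 0.4% DMSO; Timing: dye 3 h, compound 60 min room temperature, stimulation 45 min; Technique: Membrane-potential fluorescent dye readout.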
NPY1 pot ag: potentiators or agonists of human neuropeptide Y receptor Y1. hit rate 0.37% among 220,000. NPY-Y1 expressing cells, potentiator/agonist activation. AID 1304. P25929. activation, % at 3.6 µM; in the data active means activation above about 33%, passing the limit was not always enough;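 further: cells stimulated with NPY at EC10 then isoproterenol at EC100; 0% = low agonist plus stimulus and 100% = saturating agonist plus stimulus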
Wee1 degr inh: inhibitors of human Wee1 degradation | P30291 | HeLa Luc-Wee1K328M stability, luciferase luminescence; 100% = proteasome inhibitor MG132 effect | reporter increase, % at 5 µM | hit rate 1.2% among 220,000;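 active means activation above the mean of all tested compounds plus 3 SD, set per screening run, cut at about 8.8% in these data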;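 further: cells exposed to compound for 20 h before luminescence read; 0% = DMSO alone and 100% = MG132 at 30 µM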
Target sequence (P30291 whole entry K328M): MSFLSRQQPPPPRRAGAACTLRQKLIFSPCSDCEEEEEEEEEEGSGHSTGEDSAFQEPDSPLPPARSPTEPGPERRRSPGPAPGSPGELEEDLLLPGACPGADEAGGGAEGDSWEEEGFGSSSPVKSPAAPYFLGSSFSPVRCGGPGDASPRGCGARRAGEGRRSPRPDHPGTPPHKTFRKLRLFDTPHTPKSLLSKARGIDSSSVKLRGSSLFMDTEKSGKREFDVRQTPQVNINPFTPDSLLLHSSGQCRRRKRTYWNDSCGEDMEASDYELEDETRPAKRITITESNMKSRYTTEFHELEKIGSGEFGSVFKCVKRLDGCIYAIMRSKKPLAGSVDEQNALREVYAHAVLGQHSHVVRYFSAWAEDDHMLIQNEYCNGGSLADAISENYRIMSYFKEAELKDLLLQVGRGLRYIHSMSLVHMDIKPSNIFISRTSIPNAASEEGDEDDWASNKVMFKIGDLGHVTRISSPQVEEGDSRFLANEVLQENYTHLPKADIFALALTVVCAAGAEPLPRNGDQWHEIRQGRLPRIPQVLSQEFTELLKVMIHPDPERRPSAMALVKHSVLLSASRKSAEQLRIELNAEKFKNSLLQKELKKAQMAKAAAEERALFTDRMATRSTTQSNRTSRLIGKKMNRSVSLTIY
NPY-Y2 confirm: confirmation of human NPY-Y2 receptor potentiators or agonists | activation, % at 3.6 µM | hit rate 20% among 450 | cell-based NPY-Y2 potentiator/agonist assay | shares compounds with NPY2 pot ag; in the data active means activation above about 33%
NPY-Y1 counter: counter-screen for NPY-Y2 potentiators or agonists: NPY-Y1 potentiators or agonists. shares compounds with NPY2 pot ag. Y1 HEK293-CNG cells, membrane potential fluorescence. activation, % at 3.6 µM. hit rate 20% among 450. AID 1651; in the data active means activation above about 45%;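 further: cells stimulated with submaximal NPY then isoproterenol with phosphodiesterase inhibitor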
NPY-Y1 agonist 2: activates human NPY-Y1, counter-screen for NPY-Y2 potentiators; activation, % at 3.6 µM; shares compounds with NPY2 pot ag; hit rate 37% among 450; HEK293 Y1-CNGC, membrane potential fluorescence, agonism;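 active means activation above the mean of DMSO-only control wells plus 3 SD, cut at about 18% in these data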;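 further: cells stimulated with 1 µM isoproterenol plus the PDE inhibitor Ro 20-1724; 0% = isoproterenol with DMSO and no NPY and 100% = 40 nM NPY; Y1 agonists lower the membrane potential dye signal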
CNGC inhibitor: blocks CNG channel activity, counter-screen for NPY-Y2 potentiators; inhibition, % at 3.6 µM; AID 1703; shares compounds with NPY2 pot ag; HEK293-CNG parental, isoproterenol cAMP, membrane potential fluorescence; hit rate 32% among 450;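 active means inhibition above the control-well mean plus 3 SD of those wells, cut at about 22% in these data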;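 further: 0% = DMSO with isoproterenol and 100% = DMSO without isoproterenol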
NPY-Y2 ag 2: counter-screen for NPY-Y2 potentiators: agonists of human NPY-Y2; activation, % at 3.6 µM; shares compounds with NPY2 pot ag; hit rate 56% among 450; HEK293 Y2/CNGC cells, membrane potential fluorescence, agonist mode;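 active means activation above the mean of solvent-only control wells plus 3 SD, cut at about 10% in these data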;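 further: cells stimulated by isoproterenol with no NPY added so direct agonism is tested; 0% = DMSO with isoproterenol alone and 100% = NPY at EC100 plus isoproterenol; agonism lowers probe fluorescence through less cAMP and CNG channel opening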
* = called active by the depositor; · = no result given.

SMILES	Hsp70 activator	NPY2 pot ag	NPY Y2 blocker	NPY-Y1 antag	NPY1 pot ag	Wee1 degr inh	NPY-Y2 confirm	NPY-Y1 counter	NPY-Y1 agonist 2	CNGC inhibitor	NPY-Y2 ag 2
O=C(Cn1c(-c2cscn2)nc2ccccc21)Nc1ccc2ccccc2c1	-0.5	29.2*	-1.1	-9.7	43.7	10.7*	18.1	36.6	27.2*	31.6*	25.2*
N#C/C(=N\Nc1ccc(Cl)cc1)C(=O)c1ccccc1	0.0	47.3*	-0.5	-12.1	34.9	2.6	19.1	-3.0	6.6	0.7	19.8*
Nn1c(SC/C=C/c2ccccc2)nnc1-c1ccco1	-0.3	-2.0	2.5	0.7	-5.1	-1.3	·	·	·	·	·
CCOC(=O)c1cnc2ccc(OCC)cc2c1NCc1cccnc1	-0.1	-3.5	1.9	2.5	-41.7	-0.5	·	·	·	·	·
COc1cc2c(c(OC)c1OC)CCc1cnoc1-2	·	-11.6	·	·	-1.5	-2.0	·	·	·	·	·
CC(C)[C@H](NC(=O)Nc1ccc(Oc2ccccc2)cc1)C(=O)O	0.0	1.9	-0.2	5.9	-2.8	3.2	·	·	·	·	·
COCCN=c1scc(-c2cc(OC)ccc2OC)n1/N=C/c1c[nH]c2ccccc12	-0.4	33.5*	-3.2	-12.9	43.1	0.4	33.4*	48.7*	45.8*	37.3*	36.4*
COC(=O)CN1C(=S)N(c2ccc(Cl)cc2)C(=O)C1CC(=O)Nc1ccc(Cl)cc1 (stereo not given)	-0.5	54.7*	1.6	-11.2	48.2	0.8	48.8*	71.6*	67.5*	59.8*	66.9*
COC(=O)Cc1ccc(NC(=S)NN2CCOCC2)cc1	-0.5	8.5	5.3	5.5	9.8	2.5	·	·	·	·	·
COC(=O)c1ccc(NC(=O)CN(c2ccc(C)cc2)S(=O)(=O)c2c(C)nn(C)c2C)cc1	-0.1	39.6*	-6.5	-8.9	41.4	2.5	23.6	35.8	48.0*	34.9*	35.9*
Fc1ccc(Nc2ccnc(Nc3ccc(F)cc3)n2)cc1	0.4	32.1*	-3.0	-4.6	25.6	3.2	21.2	28.4	15.0	23.7*	26.5*
CN(c1ccc(O)cc1)c1nc(-c2ccccc2)cs1	-0.2	8.9	-0.3	-6.8	7.6	3.3	·	·	·	·	·
NS(=O)(=O)c1ccc(NS(=O)(=O)c2cccs2)cc1	-0.2	-4.0	-2.7	8.7	-4.0	-1.8	·	·	·	·	·
COc1ccc(Nc2nc3ccccc3c(=O)s2)c(OC)c1	-0.2	16.1	-0.8	-0.3	-1.9	1.1	·	·	·	·	·
Cc1cccc(C)c1NS(=O)(=O)c1ccc(NC(=O)c2ccc(Cl)c([N+](=O)[O-])c2)cc1	-0.3	38.1*	-1.2	-10.7	28.8	1.2	34.6*	40.9	36.6*	29.0*	42.6*
Cc1cccn2cc(CCNC(=O)c3ccc(Br)o3)nc12	0.1	0.4	0.1	0.0	-3.0	5.2	·	·	·	·	·
CC1CCCC(NC(=O)COC(=O)c2ccc3ccccc3n2)C1C (stereo not given)	-0.2	-19.5	4.0	3.8	0.2	1.3	·	·	·	·	·
Nc1c([N+](=O)[O-])cc(-c2cnc[nH]2)cc1[N+](=O)[O-]	0.2	-3.9	·	2.0	-8.2	-1.1	·	·	·	·	·
CCc1nc(NCC(C)C)c(C#N)c2c1COC(C)(C)C2	-0.1	38.0*	-0.9	-2.0	-7.8	2.0	-5.8	-8.4	-25.9	-13.9	-13.2
Cc1ccccc1OCC(O)CN1CCC(C)CC1 (stereo not given)	0.2	36.6*	·	-3.7	31.2	-1.1	21.4	33.7	19.4*	3.4	41.9*
COC(=O)CN1C(=S)N(c2ccc(Cl)cc2)C(=O)C1CC(=O)Nc1ccc(F)cc1 (stereo not given)	0.1	30.1*	-4.0	-8.0	31.8	-4.4	32.8	57.6*	43.0*	46.4*	37.9*
